Drawing on ChEMBL document CHEMBL1932987, “Straightforward palladium-mediated synthesis and biological evaluation of benzo[j]phenanthridine-7,12-diones as anti-tuberculosis agents” (Eur J Med Chem, 2012), this text covers MIC99 for one compound.

In the assay the test system is Mycobacterium tuberculosis. Kind of assay: Antimycobacterial activity against multi-drug resistant Mycobacterium tuberculosis LAM-1 after 1 to 6 days by BACTEC 460-TB assay. The assay is classed as functional. In short, it runs like this: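 Drug-resistant clinical LAM-1 isolate of M.tb. (resistant to isoniazid, rifampicin, rifabutin, prothionamid) tested in the BACTEC 460-TB radiometric system. Growth index read over time and compared with an untreated control and with a 100-fold diluted inoculum to derive MIC99. Isoniazid run in parallel to confirm resistance.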

≈ marks a conversion by molar mass, not a printed value.

Turning to `Cc1ccc2c3c(cnc2c1)C(=O)c1ccccc1C3=O`, the MIC99 (as a rule, an inhibitory concentration at the 99% level, which refers to growth in some studies and to a panel of isolates in others) was 0.71 µM (≈ 0.194 µg/mL).
